What is called IC50 is the concentration that gives 50% inhibition.

The record followed here is ChEMBL document CHEMBL1146243, “Design, synthesis, and biological evaluation of tricyclic heterocycle-tetraamine conjugates as potent NMDA channel blockers” (Bioorg Med Chem Lett, 2007).

Test [1] addresses Glutamate NMDA receptor; GRIN1/GRIN2A (Homo sapiens, UniProt Q05586+Q12879). Description: Antagonist activity at recombinant NR1/NR2A receptor expressed in Xenopus laevis oocytes. Format: functional, cell-based, Oocyte. The method, boiled down: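 Two-electrode voltage clamp of oocytes injected with NR1 plus NR2A cRNA at 1:5 (0.1–4 ng NR1 plus 0.5–20 ng NR2), held at -70 mV. Receptors activated by superfused glycine and glutamate (10 µM). IC50 from concentration–inhibition curves over five or six concentrations; means ± SEM of four oocytes.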

The subject of another test is FM3A. Put plainly: Cytotoxicity in mouse FM3A cells after 48 hrs. The format is functional, cell-based. The method, boiled down: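 FM3A cells (1 × 10⁴) cultured in ES medium with or without various compound concentrations at 37 °C for 48 h. Cells counted with 0.05% Trypan blue. IC50 as mean ± SD of triplicate determinations.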
For test [2], the target named is Glutamate NMDA receptor; GRIN1/GRIN2B (Homo sapiens, UniProt Q05586+Q13224). Put plainly: Antagonist activity at recombinant NR1/NR2B receptor expressed in Xenopus laevis oocytes. The format is functional, cell-based, Oocyte. In a few lines: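 Xenopus oocytes injected with NR1 plus NR2B cRNAs at 1:5 (0.1–4 ng NR1 plus 0.5–20 ng NR2). Two-electrode voltage clamp at −70 mV. Receptors activated by superfused glycine and glutamate (10 µM). IC50 from concentration–inhibition curves using five or six concentrations. Means ± SEM of four oocytes.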

Each structure is given as a SMILES string.

Glutamate NMDA receptor; GRIN1/GRIN2A, sequence (Q12879 whole entry, other chains not shown, the tested form may be a part): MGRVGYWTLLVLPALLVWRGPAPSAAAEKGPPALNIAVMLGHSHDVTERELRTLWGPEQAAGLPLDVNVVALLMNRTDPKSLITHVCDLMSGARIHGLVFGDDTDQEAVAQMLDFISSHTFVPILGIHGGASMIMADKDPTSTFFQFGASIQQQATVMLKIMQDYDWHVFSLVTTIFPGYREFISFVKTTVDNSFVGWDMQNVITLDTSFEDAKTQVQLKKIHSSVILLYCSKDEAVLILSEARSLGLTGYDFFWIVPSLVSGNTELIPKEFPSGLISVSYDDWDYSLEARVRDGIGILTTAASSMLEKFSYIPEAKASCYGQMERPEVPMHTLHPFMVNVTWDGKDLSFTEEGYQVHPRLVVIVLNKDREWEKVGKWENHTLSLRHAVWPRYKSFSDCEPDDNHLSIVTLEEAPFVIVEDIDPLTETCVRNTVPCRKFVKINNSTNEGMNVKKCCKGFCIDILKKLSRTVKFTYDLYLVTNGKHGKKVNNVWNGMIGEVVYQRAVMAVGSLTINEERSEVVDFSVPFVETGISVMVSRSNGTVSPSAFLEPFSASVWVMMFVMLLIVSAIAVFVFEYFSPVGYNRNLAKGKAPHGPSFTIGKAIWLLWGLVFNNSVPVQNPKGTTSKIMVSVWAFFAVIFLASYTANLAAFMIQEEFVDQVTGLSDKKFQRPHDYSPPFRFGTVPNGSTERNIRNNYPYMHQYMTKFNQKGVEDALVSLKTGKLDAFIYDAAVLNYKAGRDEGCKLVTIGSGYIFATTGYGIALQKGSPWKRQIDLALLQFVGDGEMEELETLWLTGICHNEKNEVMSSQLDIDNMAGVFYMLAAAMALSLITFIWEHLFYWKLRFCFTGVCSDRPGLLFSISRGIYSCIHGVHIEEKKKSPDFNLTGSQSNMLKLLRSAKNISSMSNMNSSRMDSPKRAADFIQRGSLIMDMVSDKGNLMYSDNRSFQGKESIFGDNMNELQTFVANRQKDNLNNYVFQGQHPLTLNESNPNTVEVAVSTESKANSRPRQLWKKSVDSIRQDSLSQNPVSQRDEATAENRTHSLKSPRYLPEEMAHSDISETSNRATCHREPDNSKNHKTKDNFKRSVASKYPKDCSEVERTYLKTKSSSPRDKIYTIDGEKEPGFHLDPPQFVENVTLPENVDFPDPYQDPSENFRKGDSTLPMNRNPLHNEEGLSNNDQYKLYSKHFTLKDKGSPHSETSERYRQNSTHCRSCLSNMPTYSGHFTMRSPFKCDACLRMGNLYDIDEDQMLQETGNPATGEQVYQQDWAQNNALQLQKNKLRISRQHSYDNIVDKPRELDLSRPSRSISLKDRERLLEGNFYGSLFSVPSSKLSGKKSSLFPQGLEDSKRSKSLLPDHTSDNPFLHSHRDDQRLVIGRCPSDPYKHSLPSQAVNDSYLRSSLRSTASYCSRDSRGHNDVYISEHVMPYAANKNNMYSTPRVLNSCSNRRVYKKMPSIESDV
Glutamate NMDA receptor; GRIN1/GRIN2B, sequence (Q13224 whole entry, other chains not shown, the tested form may be a part): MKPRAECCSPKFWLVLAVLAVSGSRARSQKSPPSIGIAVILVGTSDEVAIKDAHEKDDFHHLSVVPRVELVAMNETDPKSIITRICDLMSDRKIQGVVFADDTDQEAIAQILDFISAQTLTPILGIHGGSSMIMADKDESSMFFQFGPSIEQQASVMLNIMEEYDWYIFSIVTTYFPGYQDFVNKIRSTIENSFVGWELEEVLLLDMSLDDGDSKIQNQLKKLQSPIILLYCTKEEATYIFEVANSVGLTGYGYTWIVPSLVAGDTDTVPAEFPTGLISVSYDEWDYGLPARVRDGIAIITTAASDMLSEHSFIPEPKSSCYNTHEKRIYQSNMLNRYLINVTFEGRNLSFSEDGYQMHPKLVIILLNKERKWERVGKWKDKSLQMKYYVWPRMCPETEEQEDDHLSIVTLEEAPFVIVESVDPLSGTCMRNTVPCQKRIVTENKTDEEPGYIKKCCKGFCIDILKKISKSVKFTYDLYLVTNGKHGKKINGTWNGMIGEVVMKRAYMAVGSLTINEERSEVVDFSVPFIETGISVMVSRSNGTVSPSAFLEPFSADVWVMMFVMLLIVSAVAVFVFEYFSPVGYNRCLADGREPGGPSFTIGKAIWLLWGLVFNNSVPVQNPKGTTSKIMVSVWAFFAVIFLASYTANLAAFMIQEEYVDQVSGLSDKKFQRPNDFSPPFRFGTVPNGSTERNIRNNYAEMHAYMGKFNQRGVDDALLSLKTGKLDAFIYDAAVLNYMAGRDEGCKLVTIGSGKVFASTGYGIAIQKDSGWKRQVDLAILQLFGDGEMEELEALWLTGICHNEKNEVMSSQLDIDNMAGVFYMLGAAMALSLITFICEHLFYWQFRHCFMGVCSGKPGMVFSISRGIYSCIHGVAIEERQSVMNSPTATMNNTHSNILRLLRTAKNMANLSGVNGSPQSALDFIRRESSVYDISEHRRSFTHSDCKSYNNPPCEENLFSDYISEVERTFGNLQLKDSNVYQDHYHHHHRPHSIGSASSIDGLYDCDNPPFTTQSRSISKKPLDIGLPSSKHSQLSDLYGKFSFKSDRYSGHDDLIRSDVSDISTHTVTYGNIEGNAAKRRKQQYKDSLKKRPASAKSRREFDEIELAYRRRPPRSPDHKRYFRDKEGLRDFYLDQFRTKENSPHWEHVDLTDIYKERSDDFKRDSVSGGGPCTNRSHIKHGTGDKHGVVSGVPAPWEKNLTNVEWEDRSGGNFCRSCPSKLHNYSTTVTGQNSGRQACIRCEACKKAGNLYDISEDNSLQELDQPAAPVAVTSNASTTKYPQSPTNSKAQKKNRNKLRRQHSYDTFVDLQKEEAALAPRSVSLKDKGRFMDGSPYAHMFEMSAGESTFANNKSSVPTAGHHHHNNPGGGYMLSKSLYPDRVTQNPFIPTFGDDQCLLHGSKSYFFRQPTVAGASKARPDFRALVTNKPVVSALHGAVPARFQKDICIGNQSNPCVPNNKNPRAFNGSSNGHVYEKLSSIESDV

For the compound `NCCCNCCCCNCCCNC(=O)c1ccc2c(c1)C(=O)c1ccccc1C2=O`, the IC50 came to 392 nM in test [1], 14900 nM with FM3A and 491 nM in test [2].
Regarding `NCCCCNCCCNCCCCNC(=O)N1c2ccccc2C=Cc2ccccc21`, the IC50 in test [1] was determined as 198 nM; with FM3A, 115000 nM; in test [2], 335 nM.
As for `NCCCCNCCCCNCCCCNC(=O)N1c2ccccc2C=Cc2ccccc21`, the IC50 in the test with FM3A amounted to 132000 nM; in test [2], 293 nM.
For `NCCCNCCCCNCCCNC(=O)N1c2ccccc2CCc2ccccc21`, the IC50 was found to be 958 nM in test [1], 102000 nM in the test on FM3A and 442 nM in test [2].
Consider `NCCCCNCCCNCCCCNC(=O)N1c2ccccc2CCc2ccccc21`, for which the 50% inhibitory concentration (IC50) in test [1] was 117 nM; with FM3A it was 169000 nM; in test [2], 270 nM.
As to `NCCCCNCCCCNCCCCNC(=O)N1c2ccccc2CCc2ccccc21`, the values for the IC50 (in the test on FM3A; in test [2]) were 133000 nM and 142 nM, respectively.
As for `NCCCCNCCCNCCCCNC(=O)N1c2ccccc2Sc2ccccc21`, the IC50 worked out at 78 nM in test [1], 32500 nM in the test with FM3A and 108 nM in test [2].
Turning to `NCCCCNCCCCNCCCCNC(=O)N1c2ccccc2Sc2ccccc21`, the values for the IC50 (in test [1]; with FM3A; in test [2]) were 127 nM, 40400 nM and 108 nM, respectively.
Turning to `NCCCNCCCCNCCCNC(=O)n1c2ccccc2c2ccccc21`, the IC50 is 145 nM in test [1], 31300 nM in the test on FM3A and 83 nM in test [2].
As for `NCCCCNCCCCNCCCCNC(=O)n1c2ccccc2c2ccccc21`, the IC50 stood at 111 nM in test [1], 84200 nM in the test with FM3A and 166 nM in test [2].
Regarding `NCCCNCCCCNCCCNC(=O)N1c2ccccc2C=Cc2ccccc21`, the values for the IC50 (in test [1]; in the test with FM3A; in test [2]) were 203 nM, 97600 nM and 199 nM, respectively.
With `NCCCNCCCCNCCCNC(=O)N1c2ccccc2Sc2ccccc21`, the IC50 turned out to be 215 nM in test [1], 57100 nM in the test on FM3A and 348 nM in test [2].
In the case of `NCCCCNCCCNCCCCNC(=O)n1c2ccccc2c2ccccc21`, the figures for the IC50 (in test [1]; in the test on FM3A; in test [2]) were 211 nM, 42300 nM and 189 nM, respectively.
`CC12CC3CC(C)(C1)CC(N)(C3)C2` [MEMANTINE]: in the test with FM3A, the IC50 came out at 147000 nM.
